Reference: PMC2585546 (Bioorganic & medicinal chemistry, 2008)
pKd: −log10 of the molar value.

Assays:
RNA A [1] = experiment: Thiazole orange fluorescent intercalator displacement; format: binding; conditions: read-out: Dissociation constants (FID); apparent KD from IC50, competitive model; 50 mM Bis-Tris·HCl pH 7.0, 100 mM NaCl, 10 mM MgCl2, 50 nM thiazole orange, 100 nM RNA A, 25 °C; average of three independent measurements ± SD
RNA A [2] = experiment: Thiazole orange fluorescence enhancement on RNA binding
RNA B = experiment: Thiazole orange fluorescence enhancement on RNA binding; parameters: species or system human; conditions: thiazole orange 2.6 µM, RNA 2 µM
Outline: (§1)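 Fold rise in thiazole orange fluorescence, with the dye at 2.6 µM and each RNA at 2 µM. RNA A is an in vitro selected aptamer stem-loop, used as supplied. RNA B (human pre-miRNA 23b sequence) and control stem-loop RNA C were 2'-ACE-deprotected (100 mM acetic acid, TEMED to pH 3.8, 60 °C, 30 min), phenol/chloroform-extracted, ethanol-precipitated and kept in water at −20 °C.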

RNA C = experiment: as above; conditions: thiazole orange 2.6 µM, RNA 2 µM
Outline: as §1

## NC[C@@H]1O[C@H](O[C@H]2[C@@H](O)[C@H](O[C@H]3[C@@H](O)[C@H](N)C[C@H](N)[C@H]3O[C@H]3O[C@H](CN)[C@@H](O)[C@H](O)[C@H]3N)O[C@@H]2CO)[C@H](N)[C@@H](O)[C@@H]1O [compound 7, neomycin]
RNA A [1]
  pKd: < 4.22

## NC[C@H]1O[C@H](O[C@H]2[C@H](O)[C@@H](O[C@H]3O[C@H](CO)[C@@H](O)[C@H](N)[C@H]3O)[C@H](N)C[C@@H]2N)[C@H](O)[C@@H](O)[C@@H]1O [compound 8, kanamycin]
RNA A [1]
  pKd: < 4.00

## CN1C(=Cc2cc[n+](C)c3ccccc23)Sc2ccccc21 [thiazole orange]
RNA A [2]; thiazole orange 50 nM, RNA A 100 nM
  Fold stimulation of thiazole orange fluorescence by RNA A: ~20 fold
RNA A [2]; thiazole orange 2.6 µM, RNA 2 µM
  Fold enhancement of thiazole orange fluorescence by RNA A: 2308 fold
RNA B
  Fold enhancement of thiazole orange fluorescence by RNA B: 977 fold
RNA C
  Fold enhancement of thiazole orange fluorescence by control RNA C: 96 fold
